Source: PubChem BioAssay
Sampled rows, rich in hits. Any-hit rate of the full collection: about 2.8%.
PAFAH1B2 inh: blocks human PAF acetylhydrolase 1b catalytic subunit 2 | recombinant PAFAH1B2, FP-rhodamine activity probe, fluorescence polarization | 340,000 compounds, 1.2% hits | inhibition, % at 3.39 µM | AID 492953;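 active = inhibition above the mean of all tested compounds plus 3 SD, cut at about 24% in these data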;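 also: 0% = enzyme with DMSO and 100% = wells lacking PAFAH1B2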
Target sequence (P68402 whole entry, looked up): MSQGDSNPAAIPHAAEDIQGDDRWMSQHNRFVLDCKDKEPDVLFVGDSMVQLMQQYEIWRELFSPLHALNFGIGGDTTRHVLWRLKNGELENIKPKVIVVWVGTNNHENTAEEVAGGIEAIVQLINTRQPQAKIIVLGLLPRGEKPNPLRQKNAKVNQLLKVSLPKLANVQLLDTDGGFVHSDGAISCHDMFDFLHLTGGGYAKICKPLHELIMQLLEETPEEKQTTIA
PAFAH1B3 FP inh: blocks human PAF acetylhydrolase 1B catalytic subunit 3; recombinant PAFAH1B3, FP-rhodamine probe, fluorescence polarization; inhibition, % at 3.39 µM; 340,000 compounds, 0.28% hits; AID 492972;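 active = inhibition above the screen-wide average of all tested compounds plus 3 SD, cut at about 25% in these data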;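 also: 0% = enzyme with DMSO only and 100% = wells lacking PAFAH1B3 protein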
Target sequence (Q15102 whole entry, looked up): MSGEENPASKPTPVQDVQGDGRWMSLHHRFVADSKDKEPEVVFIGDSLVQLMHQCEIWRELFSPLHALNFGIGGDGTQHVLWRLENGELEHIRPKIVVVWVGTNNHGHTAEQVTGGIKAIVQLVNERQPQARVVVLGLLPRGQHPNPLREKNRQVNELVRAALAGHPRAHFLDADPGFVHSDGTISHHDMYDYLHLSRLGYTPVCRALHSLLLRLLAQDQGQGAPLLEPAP
ARFGAP1 inh: inhibits rat ARF GTPase activating protein 1. Arfgap1-stimulated ARF1 GTP hydrolysis, GDP FP detection. inhibition, % at 16.5 µM. 360,000 compounds, 0.26% hits. Q62848;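 active = inhibition above a per-plate limit, mean inhibition of low control wells plus 3 SD, cut at about 25% in these data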;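 also: 0% = DMSO wells with enzyme and 100% = wells lacking Arfgap1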
Target sequence (Q62848 1-136 limits assumed): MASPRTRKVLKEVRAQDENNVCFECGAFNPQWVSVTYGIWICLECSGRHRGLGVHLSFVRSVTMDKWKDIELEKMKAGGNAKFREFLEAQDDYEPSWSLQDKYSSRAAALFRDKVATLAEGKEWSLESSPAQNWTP
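Material: rat Arfgap1 catalytic domain, aa 1-136; also added: human ARF1(Δ1-17)-GTP substrate; compound dosing: one concentration, 16.5 µM, DMSO 1.26%; incubation: GTP hydrolysis reaction 2 h at 25 °C; measured by: Tracer-displacement fluorescence polarization with EDTA stop, 620/688 nm; evaluation: % inhibition from polarization; repeats: one replicate per compound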
ASAP1 inh: inhibitors of human ASAP1 ArfGAP activity | AID 624377 | inhibition, % at 16.5 µM | Q9ULH1 | ASAP1-stimulated ARF1 GTP hydrolysis, GDP FP detection | 360,000 compounds, 0.19% hits; in the data active = inhibition above about 25%;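 also: 0% = vehicle with enzyme and substrate and 100% = no enzyme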
pPAFAH inh: pPAFAH (human) enzyme inhibition. inhibition, % at 3.39 µM. recombinant pPAFAH, FP-rhodamine probe fluorescence polarization. AID 463082. 330,000 compounds, 1.5% hits. Q13093;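 active = inhibition above the mean inhibition across the screen plus 3 SD, cut at about 25% in these data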;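 also: inhibitors block binding of the rhodamine activity-based probe so polarization drops; 0% = enzyme with DMSO and 100% = wells lacking pPAFAH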
PAFAH2 inh: PAFAH2 (human) inhibition; Q99487; recombinant PAFAH2, FP-rhodamine activity probe, fluorescence polarization; 340,000 compounds, 0.99% hits; inhibition, % at 3.39 µM;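 active = inhibition above the mean over all tested compounds plus 3 SD, cut at about 30% in these data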;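 also: inhibitors block probe labeling of enzyme so polarization drops; 0% = enzyme with DMSO and 100% = wells lacking PAFAH2 protein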
PAFAH2 FP conf: PAFAH2 (human) inhibition, confirmed; 2,300 compounds, 65% hits; recombinant PAFAH2, FP-rhodamine activity probe, fluorescence polarization; AID 493030; shares compounds with PAFAH2 inh; inhibition, % at 3.39 µM;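 active = mean inhibition over three repeats above a set limit taken from the earlier primary screen, cut at about 30% in these data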;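 also: inhibitor blocks binding of rhodamine activity probe so polarization falls; 0% = enzyme with DMSO and 100% = wells lacking PAFAH2 protein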
* marks the source's active call; other numbers are inactive results; / = not tested or not shown.

SMILES	PAFAH1B2 inh	PAFAH1B3 FP inh	ARFGAP1 inh	ASAP1 inh	pPAFAH inh	PAFAH2 inh	PAFAH2 FP conf
FC(F)(F)c1ccc2c(c1)C1C=CCC1C(c1ccncc1)N2 (centres undefined)	1	7	3	2	/	9	/
O=C(O)CN1C(=O)/C(=C\c2ccccc2OCc2ccc(Cl)cc2)SC1=S	20	5	-26	15	18	30*	22
CN1C(=O)c2ccccc2Cc2c(NCc3ccccc3)ncnc21	/	/	-7	-6	/	/	/
COc1ccc(C(=O)O/N=C(\C)c2nccs2)cc1	-1	2	-1	-3	2	67*	60*
O=c1oc(-c2cccs2)nc2ccccc12	6	19	16	7	-1	56*	35*
COc1ccc(CC(=O)N/N=C(\C)c2cccs2)cc1	-5	-2	5	0	-2	2	/
Cc1cc(NC(=O)c2cnn3c(C(F)(F)F)cc(-c4ccccc4)nc23)no1	2	-7	-4	6	3	30*	16
C/C(=N\Nc1ccc(F)cc1F)c1cccs1	/	/	/	/	4	/	/
CCCCCC(=O)N1C[C@H](n2cc(COC(=O)c3ccccc3)nn2)[C@@H](O)C[C@@H]1c1ccc(Cl)cc1	/	/	-3	-4	/	/	/
Cc1nc(C)c(C(=O)OCC(=O)Nc2cccc(C)c2C)s1	1	2	9	9	15	66*	51*
C/C=C/C(=O)OCC(=O)Nc1ccccc1Br	-4	20	8	-4	3	33*	20
O=C(COC(=O)c1cccnc1Cl)Nc1cc(S(=O)(=O)N2CCOCC2)ccc1Cl	2	2	-8	-9	2	25	/
O=c1oc(-c2ccc([N+](=O)[O-])cc2)nc2ccc(O)cc12	7	11	10	-3	5	85*	67*
Cc1cccc(N/N=C(\C#N)S(=O)(=O)C(C)(C)C)c1	7	3	3	18	12	-2	/
COc1ccccc1C(=O)OCC(=O)NC12CC3CC(CC(C3)C1)C2	2	9	-5	-6	/	74*	82*
COc1ccccc1C/C(N)=N/OC(=O)c1cccs1	-2	4	7	-4	12	81*	75*
CN(C)Cc1ccc(-c2nc3cccc4c3n2CCNC4=O)cc1	10	5	7	4	2	6	/
COc1cc(/C=C(\C#N)C(=O)NCC2CCCO2)ccc1O (centres undefined)	-1	11	0	-3	6	2	/
O=C(COc1ccccc1[N+](=O)[O-])N/N=C/c1ccc(O)c([N+](=O)[O-])c1	4	-2	-2	5	2	8	/
N/C(Cc1cccc2ccccc12)=N\OC(=O)c1ccc(Br)o1	/	/	3	-6	/	/	/
O=C(NC(=S)NNC(=O)c1ccccc1O)c1ccccc1	5	11	0	-8	9	31*	24
Nc1cc(N)cc(C(=O)OCC(=O)Nc2cc(S(=O)(=O)N3CCCCC3)ccc2Cl)c1	0	7	-14	16	8	31*	13
CCOC(=O)[C@]12CCC=C1N(Cc1ccc(Cl)cc1Cl)C(=O)[C@H](CC(=O)N1CCCCC1)C2	/	/	7	7	/	/	/
CC(C)(C)c1ccc(NC(=O)COC(=O)c2ccc3ncsc3c2)cc1	1	-4	-1	-5	-2	23	/
C=CCc1cc(C(=O)N2CCCCC2)ccc1O	1	-1	2	10	6	0	/
SMILES	PAFAH1B2 inh	PAFAH1B3 FP inh	ARFGAP1 inh	ASAP1 inh	pPAFAH inh	PAFAH2 inh	PAFAH2 FP conf
Cc1ccc(C(=O)CSc2ccccn2)cc1	0	-5	-5	-6	-4	-4	/
Cc1cn([C@H]2C[C@H](O)[C@@H](CNCC3=Cc4cc(O)ccc4OC3)O2)c(=O)[nH]c1=O	/	/	-15	-1	/	/	/
Cc1ccc(S(=O)(=O)Nc2ccc3c(c2)nc2n3CCN(Cc3ccccc3)C2)cc1	11	4	8	-6	6	-23	/
COc1ccc2nc(NC(=O)CSc3nnc(N)s3)sc2c1	-11	-24	-12	11	-3	-16	/
Cc1ccc(NC(=S)N(C)C(c2ccccc2)c2ccccc2)cc1C	-3	-4	5	3	-1	2	/
CCNC(=O)C1(C)CCCN1C(=O)c1cc(C)on1 (centres undefined)	/	/	8	-5	/	/	/
O=C(ON=C1CCN(S(=O)(=O)c2ccccc2)CC1)c1ccc(F)cc1	9	5	-2	-9	7	87*	84*
CCOc1ccc(NC(=O)COC(=O)c2ccc3c(c2)OCCO3)cc1	-2	4	4	-7	10	60*	54*
Cc1cc(NC(=O)COC(=O)c2ccccc2S(=O)(=O)N(C)c2ccccc2)no1	-1	2	-10	-1	2	46*	1
O=c1c2ccccc2[nH]c(=S)n1CCCN1CCOCC1	4	0	8	2	7	6	/
O=C(COC(=O)C1CCCCC1)Nc1cccc(F)c1	-1	4	-9	-1	10	89*	79*
O=c1oc(-c2ccc(Br)cc2)nc2ccccc12	-5	4	-5	-8	-6	76*	70*
Cc1cc(C)cc(NC(=O)COC(=O)c2n[nH]c3ccccc23)c1	3	5	21	9	-10	70*	65*
NC(c1csc(Nc2ccccn2)n1)c1ccccc1Cl (centres undefined)	/	/	-12	-6	/	/	/
O=c1oc(-c2ccco2)nc2c1cnn2-c1ccccc1	9	11	-7	-6	2	85*	59*
O=C(COC(=O)c1cccc2ccccc12)Nc1ncc(C(F)(F)F)cc1Cl	-1	-4	4	-4	2	-1	/
O=C(COC(=O)C12CC3CC(CC(C3)C1)C2)Nc1ccccc1F	11	12	-3	-6	11	40*	29
COC(=O)c1cc(S(=O)(=O)N2CCC(C)CC2)cn1C	4	6	-14	-3	1	-12	/
Cc1ccc(N2CCN(C(=O)c3ccccc3NC(=O)C3CC=CCC3C(=O)O)CC2)cc1 (centres undefined)	2	7	-1	-8	0	66*	57*
COc1ccccc1CNS(=O)(=O)c1c(C(=O)N2CCCCCC2)c(C)n(C)c1C	4	1	10	-3	5	-1	/
O=C(CCS(=O)(=O)c1ccc(Cl)cc1)NCCC1=CCCCC1	10	-3	4	-15	7	0	/
COc1ccc(NS(=O)(=O)c2cccc(C(=O)NC3CCC(O)CC3)c2)cc1 (centres undefined)	1	4	6	10	17	-11	/
